Assay results of several laboratories.
Each line is one published result; the experiments were not run side by side.
Target: Histamine H3 receptor (HRH3, Homo sapiens, UniProt Q9Y5N1)

The inhibition of `CCCNc1nc2ccccc2n1Cc1ccc(Cl)cc1` is reported as -5.56% (ligand displacement; 10 µM).
`CCN(Cc1ccccc1C(F)(F)F)C(=O)C1CCN(S(=O)(=O)c2ccc3[nH]ncc3c2)CC1` has an inhibition of 6% (ligand displacement, radioligand; 10 µM).
The inhibition of `CN1CCN(CCCOc2ccc(=O)n(-c3ccc(Cl)c(Cl)c3)n2)CC1` is reported as 38.2% (ligand displacement; 1 µM).
The inhibition of `N#Cc1cc(Cn2c(N3CCCC3)nc3ccccc32)ccc1F` is reported as 1.97% (ligand displacement; 10 µM).
`CC(=O)Nc1ncc(CN2CCC[C@H](Cc3cc(C)nc(C)c3)C2)s1` gave an inhibition of 10.8% (ligand displacement; 10 µM).
The inhibition of `CCN(CC)c1ccc(C2Nc3ccc(C(=O)c4ccccc4)cc3NC3=C2C(=O)CC(C)(C)C3)cc1` (stereo not drawn) is reported as 43% (ligand displacement, radioligand; 10 µM).
With `COc1ccc(-n2nc(OCCCN3CCCCC3)ccc2=O)cc1` the inhibition was 23.3% (ligand displacement; 1 µM).
`CCS(=O)(=O)c1cc2cc(C[C@](O)(CC(C)(C)c3ccc(F)cc3C(N)=O)C(F)(F)F)[nH]c2cn1` gave an inhibition of 11.7% (ligand displacement; 10 µM).
`O=C(c1ccc(F)cc1)N(Cc1ccccc1)C1CCCCC1` gave an inhibition of 15% (cell-free assay; 10 µM).
